The full list was thinned out, with hits kept by preference.
TLR4 MyD88 comp: blocks binding of human TLR4 to MyD88 | O00206+Q99836 | HeLa CL3-4 TLR4/MyD88 BLA complementation, FRET ratio | inhibition, % at 8.4 µM | 200,000 tested, 0.18% active | AID 861; in the data active means inhibition above about 25%;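 further: 0% = vehicle and 100% = reference inhibitor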
Target sequence (O00206 whole entry, looked up): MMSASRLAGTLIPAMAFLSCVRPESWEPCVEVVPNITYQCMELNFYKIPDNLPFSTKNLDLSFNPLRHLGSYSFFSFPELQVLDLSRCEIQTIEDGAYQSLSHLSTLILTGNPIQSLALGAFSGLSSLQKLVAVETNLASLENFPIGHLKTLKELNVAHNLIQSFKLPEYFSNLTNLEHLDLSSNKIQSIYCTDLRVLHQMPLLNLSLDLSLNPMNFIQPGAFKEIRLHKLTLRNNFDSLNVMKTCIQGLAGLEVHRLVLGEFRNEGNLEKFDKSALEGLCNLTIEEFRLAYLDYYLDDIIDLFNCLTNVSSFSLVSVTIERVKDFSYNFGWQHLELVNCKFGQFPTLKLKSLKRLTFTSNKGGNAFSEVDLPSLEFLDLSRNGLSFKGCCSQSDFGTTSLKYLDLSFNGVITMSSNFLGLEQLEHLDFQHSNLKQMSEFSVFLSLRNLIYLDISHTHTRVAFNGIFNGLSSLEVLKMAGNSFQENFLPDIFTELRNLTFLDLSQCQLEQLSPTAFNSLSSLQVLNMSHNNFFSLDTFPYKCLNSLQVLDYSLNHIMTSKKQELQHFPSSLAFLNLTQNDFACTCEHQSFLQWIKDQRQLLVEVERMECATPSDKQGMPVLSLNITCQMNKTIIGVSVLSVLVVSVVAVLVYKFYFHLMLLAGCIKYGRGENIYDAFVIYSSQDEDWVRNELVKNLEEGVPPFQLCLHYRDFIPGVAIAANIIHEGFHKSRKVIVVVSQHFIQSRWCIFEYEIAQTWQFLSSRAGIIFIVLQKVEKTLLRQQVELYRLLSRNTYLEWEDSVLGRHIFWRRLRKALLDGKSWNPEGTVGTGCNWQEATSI
Target sequence (Q99836 whole entry, looked up): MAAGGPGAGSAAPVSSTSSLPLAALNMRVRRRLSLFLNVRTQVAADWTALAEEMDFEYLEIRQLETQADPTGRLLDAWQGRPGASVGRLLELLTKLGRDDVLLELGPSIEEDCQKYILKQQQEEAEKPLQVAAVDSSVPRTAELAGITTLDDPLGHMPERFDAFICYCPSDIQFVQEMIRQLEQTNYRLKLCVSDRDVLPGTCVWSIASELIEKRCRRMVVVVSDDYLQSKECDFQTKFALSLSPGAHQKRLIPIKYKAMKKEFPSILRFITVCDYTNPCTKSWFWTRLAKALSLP
CHOP UPR activ: apoptotic UPR (CHOP) activation; 330,000 tested, 0.34% active; CHO-CHOP luciferase reporter, luminescence; percent of tunicamycin response over DMSO baseline; activation, % at 10 µM; AID 449763;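 active means at 10 µM dose, activation of 40% or more, normalized to positive control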;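 further: 100% = tunicamycin at 10 µg/mL and 0% = DMSO alone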
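Evaluation: % reporter activation, DMSO baseline versus tunicamycin full activation; System: CHO-CHOP luciferase reporter cell line; Input: 500 cells/well; Incubation: 6 h compound treatment, 37 °C; Measured by: Steady-Glo luciferase luminescence; Dosing: one dose, 10 µM in 0.5% DMSO; Buffer or medium: F12 medium, 10% FBS; Benchmarks: positive tunicamycin 10 µg/mL, negative DMSO alone.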
TLR9-MyD88 block: blocks human TLR9 binding to MyD88. inhibition, % at 4.98 µM. Q9NR96+Q99836. 340,000 tested, 0.21% active. CHO BLA complementation TLR9-MyD88, CCF4 FRET ratio;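 active means inhibition above the mean over all tested compounds plus 3 SD, cut at about 21% in these data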;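 further: 0% = DMSO only wells and 100% = clavulanate BLA inhibitor control wells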
NOD2-RIPK2 inh: blocks binding of human NOD2 to RIPK2; 360,000 tested, 0.38% active; CHO BLA complementation NOD2-RIPK2, CCF4 ratio; AID 624267; inhibition, % at 4.98 µM; in the data active means inhibition above about 21%;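 further: 0% = vehicle only and 100% = reference blocker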
CHOP inhibitor: inhibitors of CHOP induction in ER stress response. 220,000 tested, 3.8% active. inhibition, % at 10 µM. CHO-K1 CHOP-promoter luciferase, tunicamycin-induced, 15-18 h. AID 2732;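 active means compounds that reduced the stress-induced luciferase reporter signal by more than about 70% of percent inhibition, limit read from the data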;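 further: 0% = tunicamycin plus vehicle and 100% = wells without tunicamycin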
UPR XBP1 act: activators of adaptive arm of unfolded protein response (XBP1). 330,000 tested, 0.33% active. CHO-XBP1 luciferase reporter, IRE1-XBP1 UPR activation, luminescence; percent of tunicamycin response, DMSO as zero. AID 463104. activation, % at 20 µM;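 active means versus positive control, 20 µM dose yields 30% or more activation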;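 further: 100% = tunicamycin at 10 µg/mL and 0% = DMSO only wells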
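incubation = overnight seeding at 37 °C, 6 h compound treatment at 37 °C | assay system = CHO-XBP1 cells stably carrying IRE1-XBP1-driven luciferase reporter | input = 1000 cells per well | detection = luciferase luminescence | dosing = single point, 20 µM final compound, 1% DMSO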
CHOP confirm: confirmation of CHOP induction inhibitors | shares compounds with CHOP inhibitor | inhibition, % at 10 µM | CHO-CHOP promoter luciferase reporter, tunicamycin-induced, luminescence | 2,100 tested, 45% active;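 active means mean of three repeat readings of reporter signal inhibition above a set limit, cut at about 70% in these data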;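 further: 0% = tunicamycin plus vehicle and 100% = wells lacking tunicamycin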
* = called active by the depositor; . = not tested or not shown.

SMILES	TLR4 MyD88 comp	CHOP UPR activ	TLR9-MyD88 block	NOD2-RIPK2 inh	CHOP inhibitor	UPR XBP1 act	CHOP confirm
Cc1cc(C)c2c(c1)/C(=N/NS(=O)(=O)c1ccc(Br)cc1)CCC2	6	1	-2	-8	106*	0	82*
COc1ccc(CN(C)C(=O)Cn2cnc3c(NCc4ccccc4)ncnc32)cc1OC	.	-1	-2	-3	.	2	.
CCCCNC(=O)CCc1c(C)nc2c(c(C)nn2-c2ccccc2)c1C	.	-1	4	-12	.	-3	.
CCOc1ccc(C2=C/C(=C/c3cccnc3)C(=O)O2)cc1	18	3	5	-3	103*	3	91*
COc1ccc(OC)c(/C=N/NC(=O)CSc2cc(C)nc3c(OC)cccc23)c1	-6	0	.	-10	105*	2	35
FC(F)(F)c1cccc(NC(=S)NC(c2ccccc2)c2ccccc2)c1	16	.	5	-14	103*	.	75*
CC(C)(C)c1ccc(C(=O)Nc2ccc(Cl)cc2)cc1	-8	5	6	3	6	-1	.
CC(C)(C)c1cc(S(=O)(=O)CCc2ccccn2)cc(C(C)(C)C)c1F	11	2	-11	9	97*	1	131*
CNC(=O)/C(C#N)=C/c1ccc(-c2ccc(Cl)cc2)o1	-2	3	3	0	97*	11	-17
O=C(NC(c1ccccc1)c1c(O)ccc2ccccc12)c1ccccc1Cl (centres undefined)	-6	0	4	-5	107*	-2	125*
O=C(Nc1nnc(CCN2CCCCC2)s1)c1ccccc1Cl	2	0	-5	-7	22	-3	.
COc1ccc(-c2cc(-c3c(O)c(OC)c4occc4c3OC)[nH]n2)cc1OC	-6	2	11	-15	12	8	.
CN(C)CCCNC(=O)/C(=C/c1ccc(-c2ccc([N+](=O)[O-])cc2)o1)NC(=O)c1ccccc1	.	1	6	12	.	0	.
Cc1ccccc1-c1noc(-c2ccc(O)cc2)n1	-2	3	-2	-3	105*	2	23
O=Cc1ccc(Sc2nnc(-c3ccccc3)o2)c([N+](=O)[O-])c1	5	0	5	-1	97*	8	-28
CCCc1cc(=O)[nH]c(SCCCCN2C(=O)c3ccccc3C2=O)n1	7	-1	13	-1	33	-4	.
Cc1ccc2sc(NC(=O)c3ccc(N4C(=O)CCC4=O)cc3)nc2c1C	-4	-1	6	2	100*	-1	-21
COc1c(C(=O)Nc2ccc3[nH]c(=O)[nH]c3c2)cc2ccccc2c1Br	2	-1	4	17	100*	-3	-15
CCCc1ccc(O)c(N=Cc2cc(Br)cc(OCC)c2O)c1	-14	0	-1	-7	97*	-2	110*
COc1ccc(C(=O)NC(=O)Nc2cc(C)ccn2)cc1	4	-9	-3	-12	105*	-9	103*
O=C(CC1SC(=O)NC1=O)Nc1ccc(Cl)cc1 (centres undefined)	11	-3	4	-5	4	5	.
Cc1cc(NC(=O)CSc2nc3ccccc3[nH]2)n(-c2ccccc2)n1	.	-1	.	-1	15	-1	.
Cc1ccc(N=CC2=C(O)CC(C)(C)CC2=O)nc1	-15	-1	-12	-3	7	7	.
COc1ccc2[nH]c(=O)c(CN(C(=O)c3ccco3)C3CCCCC3)cc2c1	-2	-2	-1	-5	44	-4	.
COCC(C)n1c(SCC(=O)NC(=O)NC2CCCC2)nc2ccccc2c1=O (centres undefined)	.	0	15	3	.	0	.
SMILES	TLR4 MyD88 comp	CHOP UPR activ	TLR9-MyD88 block	NOD2-RIPK2 inh	CHOP inhibitor	UPR XBP1 act	CHOP confirm
COc1ccc(N=Cc2nc(-c3ccccc3)oc2OC(C)=O)cc1	.	1	1	2	-2	4	.
Nc1sc(-c2ccccc2)cc1-c1n[nH]c(=S)n1C1CCCCC1	.	-1	.	-3	-20	4	.
CCC(=O)n1nc(-c2cccnc2)nc1NCc1ccccc1	-7	.	11	-3	13	.	.
COc1ccc(-c2nc3c(c(=O)[nH]c(=O)n3Cc3ccccc3)n2C)cc1	-3	-1	-5	-11	20	2	.
COc1ccc(-c2noc(CN3CCC(Cc4ccccc4)CC3)n2)cc1	3	2	2	-7	60	-2	.
BrC(=C\c1ccccc1)/C=N/N1CCN(Cc2ccccc2)CC1	4	0	-5	1	98*	-5	30
CCNC(=O)C1CCCN(Cc2ccc(C)c3ccccc23)CC1 (centres undefined)	.	.	.	0	.	.	.
O=C(NCC1CCCO1)/C(=C\c1ccco1)NC(=O)c1ccc(Cl)cc1 (centres undefined)	5	0	-3	0	25	-1	.
CCc1ccc(C(=O)/C=C/Nc2ccc(S(=O)(=O)Nc3cnc4ccccc4n3)cc2)cc1	.	4	-4	-3	101*	4	9
CCc1nnc(NC(=O)c2ccc(S(=O)(=O)N3CCN(Cc4ccccc4)CC3)cc2)s1	-4	-1	-5	0	97*	-3	1
Cc1ccc(C)c(S(=O)(=O)N2CCN(Cc3cc4c(cc3O)OCO4)CC2)c1	.	-1	8	-2	.	1	.
O=c1[nH]c2cc3c(cc2cc1C(c1nnnn1Cc1ccccc1)N1CCCCCC1)OCCO3 (centres undefined)	-1	1	8	-1	101*	1	29
CC(=O)NCCC(=O)Nc1cc(S(=O)(=O)N2CCOCC2)ccc1Oc1ccccc1	.	2	-18	6	.	-6	.
Cc1ccc(S(=O)(=O)/N=C2/C=C(Sc3ncn[nH]3)C(=O)c3ccccc32)c(C)c1	-7	.	.	.	109*	.	-8
COc1ccccc1NCC(O)COc1ccc(C(C)(C)C)cc1 (centres undefined)	-12	-1	5	-2	105*	-1	120*
NC(=O)CC(NC(=O)Cc1ccc(Br)cc1)c1ccc(N2CCN(c3ccccc3)CC2)c([N+](=O)[O-])c1 (centres undefined)	.	0	3	-4	103*	-1	32
O=C(Cn1ncc(Cl)c(Cl)c1=O)N1CCN(Cc2ccccc2)CC1	24	.	10	18	107*	.	-169
